TAAR1 ag = agonists of human TAAR1; CHO RD-HGA16 TAAR1, Fluo-8 calcium fluorescence; vehicle wells 0%, saturating PEA agonist 100%; activation, % at 3 µM; 360,000 compounds, 0.99% hits;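 active = activation above the mean activation of all test compounds in the run plus 3 SD, cut at about 38% in these data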
Target sequence (Q96RJ0 whole entry, looked up): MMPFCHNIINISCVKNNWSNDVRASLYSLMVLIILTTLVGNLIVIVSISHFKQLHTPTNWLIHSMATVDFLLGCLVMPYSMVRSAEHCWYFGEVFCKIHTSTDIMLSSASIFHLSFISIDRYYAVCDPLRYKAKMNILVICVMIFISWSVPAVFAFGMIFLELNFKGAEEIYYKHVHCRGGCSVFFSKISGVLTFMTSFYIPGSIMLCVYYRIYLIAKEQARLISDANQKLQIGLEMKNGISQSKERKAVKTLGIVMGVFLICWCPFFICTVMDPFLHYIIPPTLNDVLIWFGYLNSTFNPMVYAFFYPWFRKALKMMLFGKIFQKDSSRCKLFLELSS
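Assay system – CHO-derived RD-HGA16 cells with stable Gα16 and human TAAR1 · Compound dosing – one-point dosing at 3 µM (nominal) · Incubation – 17-24 h seeding, 75 min 37 °C dye, 30 min RT · Measured by – kinetic Fluo-8 calcium fluorescence · Control set – DMSO vehicle as 0%, PEA at EC100 as 100% · Repeats – single well for each compound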
TAAR1 antag = human TAAR1 antagonism | Q96RJ0 | CHO RD-HGA16 TAAR1, Fluo-8 calcium fluorescence, antagonist | inhibition, % at 3 µM | 360,000 compounds, 1.5% hits | AID 624466;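 active = inhibition above a per-plate cutoff, the mean inhibition of test compounds on that plate plus 3 SD, cut at about 49% in these data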;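 note: 0% = DMSO plus EC80 beta-PEA response and 100% = DMSO alone without agonist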
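Material: CHO RD-HGA16 cells bearing hTAAR1; compound dosing: one-point dosing, 3 µM nominal final; schedule: dye loading 75 min at 37 °C, then 30 min room temperature; measured by: calcium fluorescence with Fluo-8; control set: vehicle and agonist controls; replication: n of 1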
OXTR agonist = human OXTR agonism; CHO-OTR cells, Fluo-8 calcium fluorescence; normalized: DMSO 0%, oxytocin 100%; activation, % at 3 µM; 320,000 compounds, 0.32% hits;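 active = activation above the mean of all tested compounds plus 3 SD, cutoff set per screening run, cut at about 20% in these data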;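 note: peak over basal fluorescence ratio from a 100 s FLIPR kinetic read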
V1aR counter = counter-screen for oxytocin receptor agonists: human V1a receptor agonists. P37288. 320,000 compounds, 0.25% hits. activation, % at 3 µM. CHO-V1R cells, Fluo-8 calcium fluorescence, agonist mode; 0% DMSO, 100% 3 nM vasopressin. AID 2797;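 active = activation above the mean activation of all tested compounds plus 3 SD, per screening run, cut at about 20% in these data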;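 note: signal is peak over basal fluorescence ratio across a 100 second FLIPR read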
OXTR potentiator = potentiators of human oxytocin receptor; P30559; CHO-OTR cells, Fluo-8 calcium fluorescence, potentiator mode; 0% = oxytocin EC15, 100% = EC100; activation, % at 3 µM; 320,000 compounds, 0.061% hits; AID 2445;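 active = activation above that plate's cutoff, the mean activation of tested compounds plus 3 SD, cut at about 6.6% in these data, passing the limit was not always enough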;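 note: 100% uses oxytocin at 75 nM as the full agonist control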
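Assay system: CHO-OTR cells, human receptor / Also added: oxytocin at about EC15, sub-maximal agonist stimulus / Dosing: single dose, 3.0 µM nominal final compound concentration / Incubation: 6 min pre-incubation, 100 s read / Technique: Fluo-8 calcium dye fluorescence / Read-out: % activation vs EC15 and EC100 oxytocin / Benchmarks: EC15 oxytocin low, 75 nM oxytocin high / Replicates: singlicate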
* = called active by the depositor; . = not tested or not shown. Only some compounds are listed: those with a hit (about 2.3% of all), similar ones and a draw of the others.

SMILES	TAAR1 ag	TAAR1 antag	OXTR agonist	V1aR counter	OXTR potentiator
CCCn1ncc(CN2CCC(n3nccc3NC(=O)c3ccccc3Cl)CC2)c1C	2	-11	-1	2	-5
NC(=O)C(CCc1nc2ccccc2[nH]1)NS(=O)(=O)c1ccccc1 (stereo not drawn)	2	-5	.	.	.
Cc1occc1C(=O)Nc1cc(S(=O)(=O)N2CCOCC2)ccc1OC(C)C	1	-4	-2	0	3
CC(=O)N1CCN(S(=O)(=O)c2cccc(C(=O)OCc3ccc(F)cc3)c2)CC1	4	1	.	.	.
CCOC(=O)C1C(=O)CC(C)(O)C(C(=O)OCC)C1/C=C/c1ccccc1 (stereo not drawn)	9	56*	.	.	.
O=C(Cc1ccccc1)Nc1cccc(S(=O)(=O)N2CCCCCC2)c1	4	7	7	8	-9
CS(=O)(=O)c1ccc(N2CCN(S(=O)(=O)c3cccs3)CC2)c([N+](=O)[O-])c1	4	-4	11	8	-7
Cc1ccc(SCc2c(C(=O)N/N=C/c3cccs3)nnn2-c2nonc2N)cc1	8	62*	.	.	.
COc1ccc(S(=O)(=O)NC(=O)C2(C)CCN2C(=O)c2c(C)noc2C)cc1 (stereo not drawn)	0	9	.	.	.
CCC/C(=C1/c2ccccc2C(=O)N1c1ccccc1)c1ccc(C=O)o1	-1	-8	.	.	.
CCCOC(c1ccccc1)(c1ccccc1)C(Oc1nc(C)cc(C)n1)C(=O)O (stereo not drawn)	30	-11	-1	-1	-4
Cc1ccc(C)c(NS(=O)(=O)c2ccccc2C)c1	0	-23	.	.	.
CCOc1ccc(C(=O)Cc2cc(OC)c(OC)cc2[N+](=O)[O-])cc1	42*	63*	1	0	-5
COc1ccc(-c2coc3c(C(=O)NCc4ccc(OC)c(OC)c4)cccc23)c(C)c1	4	56*	.	.	.
CCC12C(=Nc3c(Cl)cccc31)C[C@@H]1CCN3C(=O)CCC[C@H]2[C@H]13 (stereo partly drawn)	2	7	.	.	.
CCN(CC)c1ccc(NC(=O)CSC(=O)c2ccccc2)cc1	-3	-26	0	0	2
O=C(NCCn1cc(SCc2ccccc2F)c2ccccc21)c1c(F)cccc1F	2	83*	1	2	-6
O=[N+]([O-])c1ccc(N2CCN(c3ccc([N+](=O)[O-])cc3CO)CC2)c(CO)c1	12	53*	19	16	-21
O=C(Nc1ccc(F)c(F)c1)C1CCN(S(=O)(=O)c2cccc3nonc23)CC1	29	35	10	11	-15
Cc1nc2ccc(S(=O)(=O)Nc3cccc(-c4nc5cccnc5s4)c3C)cc2s1	5	59*	7	9	-6
O=C(N/N=C1\C2CN3CCN(C2)CC1(c1ccccc1)C3)c1ccc(F)cc1	2	-5	0	0	-4
COc1cc(C(=O)NNC(=S)NC(=O)/C=C/c2ccccc2)cc(OC)c1OC	39*	23	1	4	-11
Cc1cc(NCCc2ccccc2F)n2ncnc2n1	38*	8	1	4	-3
CCNC(=O)NC(=O)C(C)Oc1ccc(Br)cc1Br (stereo not drawn)	7	-12	-1	-1	2
COc1cccc(NC(=O)Nc2ccc3c(c2)N(C)C(=O)CS3)c1	23	69*	4	5	-23
SMILES	TAAR1 ag	TAAR1 antag	OXTR agonist	V1aR counter	OXTR potentiator
COc1ccc(NC(=O)c2ccc3ccccc3c2)cc1NS(=O)(=O)c1ccc(F)cc1	1	7	-1	0	-6
O=C(CSc1n[nH]c(-c2ccccc2)n1)NC1CCCCC1	0	3	0	0	-2
O=C(c1ccc(Cn2cc(Br)cn2)cc1)N1N=C(C(F)F)CC1(O)C(F)F (stereo not drawn)	29	19	12	15	-12
O=C(Nc1ccc(-c2noc(-c3cccs3)n2)cc1)c1cccnc1	17	56*	4	5	-11
COc1ccc2c(c1)[nH]c1c(=O)n(Cc3ccccn3)cnc12	2	5	0	-1	6
CCC(C(=O)OCC(=O)C1(O)CCC2C3CCC4=CC(=O)CCC4(C)C3C(O)CC21C)C(C)C (stereo not drawn)	14	62*	.	.	.
COc1ccc(-c2ccc3[nH]c4c(c3c2)CCN2C(=O)[C@@H]([C@H](C)O)[C@@H](N(C)C(=O)Nc3ccc(F)cc3)C[C@@H]42)cc1	7	49*	.	.	.
CCOC(=O)C1CCCN(Cc2nc3ccc([N+](=O)[O-])cc3c(=O)n2-c2ccc(OC)cc2OC)C1 (stereo not drawn)	46*	69*	-1	-1	5
CCOc1ccccc1CN1CCNC(=O)C1CC(=O)N(C)Cc1cnccn1 (stereo not drawn)	3	-7	0	1	10
COC(=O)[C@H](Cc1ccccc1)NC(=O)[C@H]1O[C@@H](n2cnc3c(=O)[nH]c(N)nc32)[C@H](O)[C@@H]1O	1	-28	.	.	.
CN(C)S(=O)(=O)c1ccc2c(c1)/C(=C/c1cc3c([nH]1)CCCC3)C(=O)N2	21	43	35*	25*	-12
O=C(c1cc2ccc([N+](=O)[O-])cc2oc1=O)N1CCOCC1	5	-25	1	1	-5
O=C(Nc1ccc(N2CCN(C(=O)c3ccccc3F)CC2)cc1)c1cncc(Br)c1	8	52*	4	11	-14
CS(=O)(=O)c1ccc(-c2sc3ccccc3c2C#CCCO)cc1	16	54*	7	10	-4
O=C1NC[C@H](c2ccccc2)OC(=O)[C@H](Cc2ccc(F)cc2)CC/C=C/C[C@@H]1CC(=O)N(CCO)Cc1ccccc1	18	57*	-1	2	-10
Cc1cc(OCC(=O)OCC(=O)N2c3ccccc3NC(=O)C2(C)C)ccc1Cl	8	70*	8	9	-12
COc1cc(Cc2cc(OC)c(O)c(OC)c2)cc(OC)c1O	2	-5	.	.	.
O=C1NC[C@H](c2ccccc2)OC(=O)[C@H](Cc2ccc(F)cc2)C/C=C\C[C@H]1CC(=O)N(CCO)Cc1ccccc1	38*	82*	-1	1	-8
COc1ccc([C@H]2CC(=O)C=C(c3cccc(OC)c3OC)C2)cc1OC	14	52*	12	9	-9
Nc1ccc2nc3c(=O)n(C4CCCCC4)c(=O)[nH]c3nc2c1	88*	33	91*	159*	-8
C=CCNc1nc(NCCCN2CCCC2=O)c2sc(-c3ccccc3)cc2n1	2	-4	.	.	.
COc1ccc(C(C(=O)NCc2ccccc2)N(Cc2ccco2)C(=O)c2cnccn2)cc1 (stereo not drawn)	15	53*	2	0	-9
Oc1ccccc1-c1cc(C(F)(F)C(F)F)[nH]n1	13	22	14	5	-12
COc1cccc2c1C(=O)c1c(O)c3c(c(O)c1C2=O)C[C@](O)(C(C)=O)C[C@H]3O[C@@H]1C[C@@H](N)[C@@H](O)[C@@H](C)O1	8	9	16	21*	-8
